From ChEMBL document CHEMBL1154760, “Optimization of a pipemidic acid autotaxin inhibitor” (J Med Chem, 2010)
Activity calls are given as the source filed them. The rule behind the calls is not given here.

Experiments:
[1] = biological target: T1, Glycerophosphocholine cholinephosphodiesterase ENPP6 (Homo sapiens) (UniProt Q6UWR7); experiment: Inhibition of NPP6 expressed in HEK293 cells assessed as para-nitrophenylphosphoryl choline hydrolysis; format: cell-based
T1 sequence (whole entry): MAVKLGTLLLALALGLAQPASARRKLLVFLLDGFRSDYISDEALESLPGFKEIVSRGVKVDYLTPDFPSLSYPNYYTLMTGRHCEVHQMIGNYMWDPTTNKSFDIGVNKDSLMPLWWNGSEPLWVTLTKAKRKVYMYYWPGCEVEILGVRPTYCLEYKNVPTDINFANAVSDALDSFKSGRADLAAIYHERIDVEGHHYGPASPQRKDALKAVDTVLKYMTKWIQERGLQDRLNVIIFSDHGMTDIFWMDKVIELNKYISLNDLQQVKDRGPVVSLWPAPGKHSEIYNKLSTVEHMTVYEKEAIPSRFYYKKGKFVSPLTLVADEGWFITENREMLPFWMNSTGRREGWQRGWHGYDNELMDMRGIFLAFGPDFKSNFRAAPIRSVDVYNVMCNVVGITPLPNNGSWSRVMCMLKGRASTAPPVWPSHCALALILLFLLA
Outline: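 NPP6 from conditioned medium of HEK293 cells transiently transfected with human NPP6. Inhibitor at 10 μM in 1% DMSO. Substrate pNPPC at 10 mM in 100 mM Tris-HCl pH 9.0 with 500 mM NaCl and 0.05% Triton X-100, 37 °C. Absorbance read at 1 h, normalized to vehicle after cell-free-medium blank. Mean ± SD of ≥3 wells.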

[2] = biological target: T2, Ectonucleotide pyrophosphatase/phosphodiesterase family member 7 (Homo sapiens) (UniProt Q6UWV6); experiment: Inhibition of NPP7 expressed in HEK293 cells assessed as para-nitrophenylphosphoryl choline hydrolysis; format: cell-based
T2 sequence (whole entry): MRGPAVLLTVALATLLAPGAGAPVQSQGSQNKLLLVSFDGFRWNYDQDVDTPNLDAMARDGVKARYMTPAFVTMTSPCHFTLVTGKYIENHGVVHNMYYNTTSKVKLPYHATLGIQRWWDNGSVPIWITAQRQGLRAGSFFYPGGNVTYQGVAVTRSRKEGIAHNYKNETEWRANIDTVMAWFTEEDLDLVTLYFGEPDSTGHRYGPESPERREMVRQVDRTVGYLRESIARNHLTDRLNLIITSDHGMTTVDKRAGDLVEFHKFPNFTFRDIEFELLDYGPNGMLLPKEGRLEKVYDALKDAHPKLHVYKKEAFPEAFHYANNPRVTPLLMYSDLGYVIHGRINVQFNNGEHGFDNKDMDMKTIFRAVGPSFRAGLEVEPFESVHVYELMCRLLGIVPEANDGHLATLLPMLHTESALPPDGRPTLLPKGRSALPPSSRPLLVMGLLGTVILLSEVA
Outline: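 NPP7 from concentrated conditioned medium of transfected HEK293 cells (human NPP7). Inhibitor at 10 μM in 1% DMSO. Substrate pNPPC at […] in 50 mM Tris-HCl pH 8.5 with 150 mM NaCl and 10 mM taurocholic acid, no EDTA, 37 °C. Absorbance taken at 1 h, vehicle-normalized after blank. Mean ± SD of ≥3 wells.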

Autotaxin [3] = biological target: T3, Autotaxin (Homo sapiens, UniProt Q13822); experiment: Competitive inhibition of human autotaxin at free state isolated from MDA-MB-231 cells assessed as blockade of FS3 substrate hydrolysis by FRET assay; format: cell-based
Autotaxin [4] = biological target: T3, Autotaxin; experiment: Noncompetitive type inhibition of human autotaxin at free state isolated from MDA-MB-231 cells assessed as blockade of FS3 substrate hydrolysis by FRET assay; format: cell-based
Autotaxin [5] = biological target: T3, Autotaxin; experiment: Noncompetitive type inhibition of human autotaxin at enzyme-substrate complex isolated from […] assessed as blockade of FS3 substrate hydrolysis by FRET assay
Outline: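 ATX source: ~10× concentrated serum-free conditioned medium from MDA-MB-435 cells, buffer-exchanged into 50 mM Tris pH 7.4 with 20% ethylene glycol. FS-3 300 nM–20 μM with three inhibitor levels, including zero. Buffer: 50 mM Tris pH 8.0, 140 mM NaCl, 5 mM KCl, 1 mM CaCl2/MgCl2, 30 μM stripped BSA. Run at 37 °C, ex485/em528. Ki′ from simultaneous nonlinear fit to four inhibition models; lowest residual error chosen.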

Compound | Activity [1] | Activity [2] | Ki (Autotaxin [3]) [µM] | Ki (Autotaxin [4]) [µM] | Ki (Autotaxin [5]) [µM]
CCn1cc(C(=O)O)c(=O)c2cnc(N3CCN(C(=S)Nc4ccc5nsnc5c4)CC3)nc21 | inactive | inactive | 7.1 | – | –
CCn1cc(C(=O)O)c(=O)c2cnc(N3CCN(C(=S)Nc4ccc(F)cc4)CC3)nc21 | inactive | inactive | – | – | –
CCn1cc(C(=O)O)c(=O)c2cnc(N3CCN(C(=S)Nc4cccc(Cl)c4)CC3)nc21 | inactive | inactive | – | – | –
CCn1cc(C(=O)O)c(=O)c2cnc(N3CCN(C(=S)Nc4cccc(C(F)(F)F)c4)CC3)nc21 | inactive | inactive | 0.7 | – | –
CCn1cc(C(=O)O)c(=O)c2cnc(N3CCN(C(=S)Nc4ccc(C)cc4)CC3)nc21 | inactive | inactive | – | – | –
CCn1cc(C(=O)O)c(=O)c2cnc(N3CCN(C(=S)Nc4cc(Cl)ccc4Cl)CC3)nc21 | inactive | inactive | – | – | –
CCn1cc(C(=O)O)c(=O)c2cnc(N3CCN(C(=S)Nc4cc(C(F)(F)F)cc(C(F)(F)F)c4)CC3)nc21 | inactive | inactive | 4 | – | –

Other lines, results leading:

Activity [1] | Activity [2] | Ki (Autotaxin [3]) [µM] | Ki (Autotaxin [4]) [µM] | Ki (Autotaxin [5]) [µM] | Compound
inactive | inactive | – | – | – | CCn1cc(C(=O)O)c(=O)c2cnc(N3CCN(C(=S)Nc4ccc(I)cc4)CC3)nc21
inactive | inactive | 4.5 | – | – | CCn1cc(C(=O)O)c(=O)c2cnc(N3CCN(C(=S)Nc4cccc(C)c4)CC3)nc21
– | – | – | 0.2 | – | CCCCCCCCc1ccc(CCC(N)(CO)CCCP(=O)(O)O)cc1 (centres undefined)
inactive | inactive | 4.2 | – | – | CCn1cc(C(=O)O)c(=O)c2cnc(N3CCN(C(=S)Nc4cc(C)cc(C)c4)CC3)nc21
inactive | inactive | – | – | – | CCn1cc(C(=O)O)c(=O)c2cnc(N3CCN(C(=S)Nc4cccc(OC)c4)CC3)nc21
inactive | inactive | – | – | – | CCn1cc(C(=O)O)c(=O)c2cnc(N3CCN(C(=S)Nc4cccc(I)c4)CC3)nc21
inactive | inactive | 5.7 | – | – | CCn1cc(C(=O)O)c(=O)c2cnc(N3CCN(C(=S)Nc4ccc(Cl)cc4)CC3)nc21
inactive | inactive | – | – | – | CCn1cc(C(=O)O)c(=O)c2cnc(N3CCN(C(=S)Nc4cccc(F)c4)CC3)nc21
inactive | inactive | – | 13.2 | 13.2 | CCn1cc(C(=O)O)c(=O)c2cnc(N3CCN(C(=S)Nc4ccc(C(F)(F)F)cc4)CC3)nc21
